Results reported in ChEMBL document CHEMBL5674869, “The Histone Methyltransferase Inhibitor A-366 Uncovers a Role for G9a/GLP in the Epigenetics of Leukemia” (PLoS One, 2015).
Activity calls are given as the source filed them. The calls are words filed in the database; no cut-off is given here.

Tests used:
[1] = system: MDA-MB-231; assay: Antiproliferative activity against human MDA-MB-231 cells assessed as inhibition of colony formation at 10 uM after 14 days by crystal violet staining based clonogenic assay; type: functional, cell-based; conditions: time 14.0 day
Outline: (§1)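 Clonogenic assay: 500 live cells per well were seeded into six-well plates in drug-free medium. Compound diluted in culture medium was added 24 h later. Cells were cultured at 37°C, then fixed and stained with 0.2% crystal violet. Colonies were counted on an automated colony counter.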

[2] = system: HT-1080; assay: Antiproliferative activity against human HT-1080 cells after 5 days by Cell-Titer-Glo assay; type: functional, cell-based; conditions: HT-1080, 120 h
Outline: (§2)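 ATCC tumor lines were grown in their recommended media with 10% FBS and STR-authenticated. Cells were exposed to compound for the stated number of days. Viable cells were read by CellTiter-Glo endpoint. Inhibition was the ratio of treated to untreated wells, with cell-free wells set as 100% inhibition. The EC50 was taken from the dose response.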

[3] = target: T1, Histone-lysine N-methyltransferase EHMT2 (Homo sapiens) (UniProt Q96KQ7); assay: Inhibition of G9a in human PC-3 cells assessed as effect on H3k4me3 levels at 0.3 to 3 uM after 72 hrs by Western blot analysis; type: cell-based; conditions: dose 0.3-3 µM
T1 sequence (whole entry): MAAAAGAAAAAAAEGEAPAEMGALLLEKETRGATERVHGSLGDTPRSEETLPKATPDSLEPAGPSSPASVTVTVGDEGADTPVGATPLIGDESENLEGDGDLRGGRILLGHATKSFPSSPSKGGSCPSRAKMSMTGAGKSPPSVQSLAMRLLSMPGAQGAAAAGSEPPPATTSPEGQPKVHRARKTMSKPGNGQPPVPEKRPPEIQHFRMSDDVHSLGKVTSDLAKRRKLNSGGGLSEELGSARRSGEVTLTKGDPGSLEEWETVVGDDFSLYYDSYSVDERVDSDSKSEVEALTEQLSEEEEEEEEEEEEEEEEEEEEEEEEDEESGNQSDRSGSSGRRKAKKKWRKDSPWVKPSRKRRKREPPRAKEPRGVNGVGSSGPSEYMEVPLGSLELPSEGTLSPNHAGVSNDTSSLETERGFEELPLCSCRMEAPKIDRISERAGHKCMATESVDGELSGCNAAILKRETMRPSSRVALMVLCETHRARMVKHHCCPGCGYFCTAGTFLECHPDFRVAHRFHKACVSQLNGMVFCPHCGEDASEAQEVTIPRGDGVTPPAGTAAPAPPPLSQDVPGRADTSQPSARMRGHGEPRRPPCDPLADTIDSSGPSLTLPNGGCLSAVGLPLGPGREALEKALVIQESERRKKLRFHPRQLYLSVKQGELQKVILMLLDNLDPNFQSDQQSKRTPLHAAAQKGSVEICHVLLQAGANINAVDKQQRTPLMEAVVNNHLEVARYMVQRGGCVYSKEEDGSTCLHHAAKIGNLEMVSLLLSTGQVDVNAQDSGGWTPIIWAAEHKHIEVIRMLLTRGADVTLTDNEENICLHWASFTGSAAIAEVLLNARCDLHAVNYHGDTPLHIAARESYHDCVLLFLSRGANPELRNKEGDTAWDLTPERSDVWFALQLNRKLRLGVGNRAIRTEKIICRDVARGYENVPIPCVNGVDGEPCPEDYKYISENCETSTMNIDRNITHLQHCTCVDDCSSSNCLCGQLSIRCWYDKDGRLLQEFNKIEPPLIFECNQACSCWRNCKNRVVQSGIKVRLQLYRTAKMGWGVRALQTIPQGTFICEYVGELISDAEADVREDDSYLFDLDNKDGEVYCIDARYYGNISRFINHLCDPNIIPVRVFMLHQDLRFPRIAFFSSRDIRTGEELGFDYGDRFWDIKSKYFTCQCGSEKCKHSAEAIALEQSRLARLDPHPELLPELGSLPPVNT
Outline: (§3)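 PC-3 prostate cells incubated with DMSO, 0.3 or 3 μM compound for 72 h. Lysates probed by western blot with antibodies to H3K9me2, H3K4me2, H3K4me3, H3K9me3, H4K20me1, H4K20me3, H3K36me2 and H3K27me3.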

[4] = target: T1, Histone-lysine N-methyltransferase EHMT2 (Homo sapiens); assay: Inhibition of G9a in human PC-3 cells assessed as effect on H3k9me3 levels at 0.3 to 3 uM after 72 hrs by Western blot analysis; type: cell-based; conditions: dose 0.3-3 µM; outline: as §3
[5] = target: T1, Histone-lysine N-methyltransferase EHMT2 (Homo sapiens); assay: Inhibition of G9a in human PC-3 cells assessed as effect on H4k20me3 levels at 0.3 to 3 uM after 72 hrs by Western blot analysis; type: cell-based; conditions: dose 0.3-3 µM; outline: as §3
[6] = system: MDA-MB-231; assay: Antiproliferative activity against human MDA-MB-231 cells assessed as effect on colony formation at 0.1 to 10 uM after 14 days by crystal violet staining based clonogenic assay; type: functional, cell-based; conditions: dose 0.1-10 µM, time 14.0 day; outline: as §1
[7] = system: HT-1080; assay: Antiproliferative activity against human HT-1080 cells upto 10 uM after 5 days by Cell-Titer-Glo assay; type: functional, cell-based; conditions: time 5.0 day; outline: as §2
[8] = system: MV4-11; assay: Antitumor activity against human MV4-11 cells xenografted in SCID/beige mouse assessed as tumor growth inhibition at 30 mg/kg/day via osmotic-mini pump for 14 days; type: functional; conditions: MV4-11, 336 h, time 14 day
Outline: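 MV4;11 cells mixed with 50% Matrigel, 5 x 10^6 cells injected subcutaneously in flank of 6–8 week old female SCID-beige mice. At ~200 mm3, mice allocated by tumor volume (n = 10/group). Dosed by osmotic mini-pump in 98% PEG-400/2% Tween-80 for 14 days. Calipers read 2 times weekly, V = (L x W2)/2. %TGI computed from control versus treated mean tumor volumes.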

[9] = system: Mus musculus; assay: Decrease in H3K9me2 level in SCID/beige mouse tumor xenografted with human MV4-11 cells at 30 mg/kg/day via osmotic-mini pump for 14 days by alphaLisa assay; type: functional, organism-based; conditions: Neoplasm, time 14.0 day
Outline: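 Female SCID-beige mice, 6–8 weeks old, received 5 x 10^6 MV4;11 cells in 50% Matrigel subcutaneously in the flank. At about 200 mm3, compound was given at 30 mg/kg/day by osmotic mini-pump in 98% PEG-400/2% Tween-80. In the PK/PD arm, tumors were harvested at the stated day and H3K9me2 was measured by AlphaLISA relative to vehicle.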

[10] = Drug level in SCID/beige mouse tumor xenografted with human MV4-11 cells at 30 mg/kg/day via osmotic-mini pump; type: ADME, organism-based, Neoplasm; conditions: in vivo
Outline: (§4)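 Tumor-bearing SCID-beige female mice (6–8 wk) with subcutaneous flank MV4;11 xenografts (5 x 10^6 cells in 50% Matrigel, grown to ~200 mm3). Compound given by osmotic mini-pump at 30 mg/kg/day in 98% PEG-400/2% Tween-80. Separate PK/PD arm sacrificed after 2, 7 and 14 days of treatment; plasma and tissues collected and analyzed for drug levels.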

[11] = Drug level in SCID/beige mouse liver xenografted with human MV4-11 cells at 30 mg/kg/day via osmotic-mini pump; type: ADME, organism-based; conditions: in vivo; outline: as §4
[12] = target: T1, Histone-lysine N-methyltransferase EHMT2 (Homo sapiens); assay: Inhibition of G9a in human HL-60 cells assessed as increase in cell differentiation marker CD11b for 14 days by flow cytometry; conditions: time 14.0 day
[13] = system: HL-60 (human); assay: Induction of cell cycle arrest in human HL-60 cells assessed as increase in G1 phase cells after 4 days by propidium iodide staining based flow cytometry; conditions: time 4.0 day

| EC50 [2] [nM] | inhibition [3] | inhibition [4] | inhibition [5] | Drug uptake [10] | Drug uptake [11] | inhibition [12] | SMILES | Activity [1] | Activity [6] | Activity [7] | inhibition in vivo at 30 mg/kg/day [8] [%] | inhibition [9] | Activity [13] |
| --- | --- | --- | --- | --- | --- | --- | --- | --- | --- | --- | --- | --- | --- |
| 500 | – | – | – | – | – | – | COc1cc2c(NC3CCN(C(C)C)CC3)nc(C3CCCCC3)nc2cc1OCCCN1CCCC1 | Active | – | – | – | – | – |
| – | inactive | inactive | inactive | Active | Active | Active | COc1cc2c(cc1OCCCN1CCCC1)N=C(N)C21CCC1 | – | inactive | inactive | 45 | Active | Active |
